Data published in ChEMBL document CHEMBL1155297, “Synthesis, antimicrobial and antioxidant activities of substituted pyrazoles, isoxazoles, pyrimidine and thioxopyrimidine derivatives” (2009).

Assays:
Type in all cases: functional
Proteus vulgaris [1] = test: Antibacterial activity against Proteus vulgaris NCIM 2027 at 100 ug/disk after 24 hrs by agar disk diffusion method; details: NCIM 2027, 24 h, read-out: IZ
Outline: (§1)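 Agar disc diffusion on nutrient agar plates pre-inoculated with each bacterium. Sterile 6 mm filter-paper discs were moistened with compound in DMSO at the stated per-disc amount. Plates were incubated at 37 °C, and the growth-inhibition zone diameter was read after 24 h. Each determination was run in triplicate, and the mean of three independent readings is reported.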

Staphylococcus aureus [2] = test: Antibacterial activity against Staphylococcus aureus NCIM 5021 at 100 ug/disk after 24 hrs by agar disk diffusion method; details: NCIM 5021, 24 h, read-out: IZ; outline: as §1
[3] = Antioxidant activity assessed as nitric oxide production at 100 uM after 120 mins by Griess reagent method
Outline: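 Nitric oxide assay with Griess read-out. At intervals, 0.5 ml of incubation solution was mixed with 0.5 ml Griess reagent (1% sulfanilamide, 0.1% N-naphthylethylenediamine dihydrochloride, 2% o-phosphoric acid in water). The control received an equal amount of solvent and was handled identically.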

Aspergillus niger [4] = test: Antifungal activity against Aspergillus niger NCIM 596 at 100 ug/disk after 48 hrs by agar disk diffusion method; details: NCIM 596, 48 h, read-out: IZ
Outline: (§2)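 Fungal disc diffusion on nutrient agar plates pre-inoculated with each fungus. 6 mm sterile paper discs carried the compound in DMSO at the stated amount per disc. Plates were held at 37 °C, and inhibition-zone diameter was measured after 48 h. Values are the mean of three independent triplicate readings.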

Fusarium solani [5] = test: Antifungal activity against Fusarium solani NCIM 1330 at 200 ug/disk after 48 hrs by agar disk diffusion method; details: NCIM 1330, 48 h, read-out: IZ; outline: as §2
Klebsiella pneumoniae [6] = test: Antibacterial activity against Klebsiella pneumoniae NCIM 2957 at 200 ug/disk after 24 hrs by agar disk diffusion method; details: NCIM 2957, 24 h, read-out: IZ; outline: as §1
[7] = tested on: Radical scavenging activity; test: Antioxidant activity assessed as DPPH free radical scavenging activity at 100 uM after 20 mins
Outline: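 DPPH scavenging: compound solutions were added to DPPH in dioxane/ethanol and kept at ambient temperature for 20 min. Absorbance was read at 517 nm. The test–control difference was expressed as percent DPPH radical scavenging.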

Proteus vulgaris [8] = test: Antibacterial activity against Proteus vulgaris NCIM 2027 at 200 ug/disk after 24 hrs by agar disk diffusion method; details: NCIM 2027, 24 h, read-out: IZ; outline: as §1
Bacillus subtilis [9] = test: Antibacterial activity against Bacillus subtilis NCIM 2063 at 100 ug/disk after 24 hrs by agar disk diffusion method; details: NCIM 2063, 24 h, read-out: IZ; outline: as §1
Curvularia lunata [10] = test: Antifungal activity against Curvularia lunata NCIM 716 at 200 ug/disk after 48 hrs by agar disk diffusion method; details: NCIM 716, 48 h, read-out: IZ; outline: as §2
Klebsiella pneumoniae [11] = test: Antibacterial activity against Klebsiella pneumoniae NCIM 2957 at 100 ug/disk after 24 hrs by agar disk diffusion method; details: NCIM 2957, 24 h, read-out: IZ; outline: as §1
Fusarium solani [12] = test: Antifungal activity against Fusarium solani NCIM 1330 at 100 ug/disk after 48 hrs by agar disk diffusion method; details: NCIM 1330, 48 h, read-out: IZ; outline: as §2
Bacillus subtilis [13] = test: Antibacterial activity against Bacillus subtilis NCIM 2063 at 200 ug/disk after 24 hrs by agar disk diffusion method; details: NCIM 2063, 24 h, read-out: IZ; outline: as §1
Curvularia lunata [14] = test: Antifungal activity against Curvularia lunata NCIM 716 at 100 ug/disk after 48 hrs by agar disk diffusion method; details: NCIM 716, 48 h, read-out: IZ; outline: as §2
Staphylococcus aureus [15] = test: Antibacterial activity against Staphylococcus aureus NCIM 5021 at 200 ug/disk after 24 hrs by agar disk diffusion method; details: NCIM 5021, 24 h, read-out: IZ; outline: as §1
Aspergillus niger [16] = test: Antifungal activity against Aspergillus niger NCIM 596 at 200 ug/disk after 48 hrs by agar disk diffusion method; details: NCIM 596, 48 h, read-out: IZ; outline: as §2

Structure (SMILES) | zone of inhibition at 100 µg/disc (Proteus vulgaris [1]) [mm] | zone of inhibition at 100 µg/disc (Staphylococcus aureus [2]) [mm] | inhibition [3] [%] | zone of inhibition at 100 µg/disc (Aspergillus niger [4]) [mm] | zone of inhibition at 200 µg/disc (Fusarium solani [5]) [mm] | zone of inhibition at 200 µg/disc (Klebsiella pneumoniae [6]) [mm] | inhibition [7] [%] | zone of inhibition at 200 µg/disc (Proteus vulgaris [8]) [mm] | zone of inhibition at 100 µg/disc (Bacillus subtilis [9]) [mm] | zone of inhibition at 200 µg/disc (Curvularia lunata [10]) [mm] | zone of inhibition at 100 µg/disc (Klebsiella pneumoniae [11]) [mm] | zone of inhibition at 100 µg/disc (Fusarium solani [12]) [mm] | zone of inhibition at 200 µg/disc (Bacillus subtilis [13]) [mm] | zone of inhibition at 100 µg/disc (Curvularia lunata [14]) [mm] | zone of inhibition at 200 µg/disc (Staphylococcus aureus [15]) [mm] | zone of inhibition at 200 µg/disc (Aspergillus niger [16]) [mm]
NC1=NN=C(N)C1C(CC(=O)c1ccccc1)C(=O)c1ccccc1 (stereo unspecified) | 23 | 27 | 71.7 | 29 | 33 | 29 | 73.7 | 26 | 29 | 32 | 27 | 31 | 31 | 30 | 30 | 30
Cc1ccc(C(=O)CC(C(=O)c2ccc(C)cc2)C2C(=N)ON=C2N)cc1 (stereo unspecified) | 21 | 22 | 54.3 | 24 | 34 | 24 | 58.1 | 23 | 26 | 33 | 22 | 32 | 28 | 31 | 25 | 27
Cc1ccc(C(=O)CC(C(=O)c2ccc(C)cc2)C2C(=N)N(C)C(=O)N(C)C2=N)cc1 (stereo unspecified) | 7 | 10 | 20.3 | 10 | 15 | 8 | 21.7 | 9 | 9 | 16 | 7 | 12 | 10 | 14 | 12 | 12
CN1C(=N)C(C(CC(=O)c2ccccc2)C(=O)c2ccccc2)C(=N)N(C)C1=O (stereo unspecified) | 6 | 10 | 22.6 | 12 | 13 | 9 | 23.8 | 8 | 9 | 15 | 7 | 11 | 11 | 13 | 13 | 16
NC1=NC(=S)N=C(N)C1C(CS(=O)(=O)c1ccc(Cl)cc1)S(=O)(=O)c1ccc(Cl)cc1 (stereo unspecified) | 21 | 25 | 48.5 | 20 | 25 | 22 | 47.9 | 23 | 23 | 28 | 20 | 22 | 25 | 25 | 27 | 23
Cc1ccc(S(=O)(=O)CC(C2C(N)=NN=C2N)S(=O)(=O)c2ccc(C)cc2)cc1 (stereo unspecified) | 22 | 27 | 60.5 | 28 | 35 | 26 | 59.4 | 25 | 26 | 33 | 23 | 30 | 28 | 31 | 29 | 31
